We go through twelve compounds from ChEMBL document CHEMBL1158326, “Isolation, synthesis, and antiplatelet aggregation activity of resveratrol 3-O-beta-D-glucopyranoside and related compounds” (J Nat Prod, 1997).

In brackets after ≈: the same amount, converted by molar mass.

One experiment deals with Platelet. Kind of experiment: Inhibition of adenosine diphosphate-induced platelet aggregation in human platelet-rich plasma. The experiment is classed as functional, cell-free. The procedure, abridged: (§1)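 Citrated human PRP from forearm-vein blood (3.8% citrate 1:9, spun 1250 rpm for 18 min at room temperature), adjusted to […] with PPP. Platelets stirred at 1000 rpm and preincubated 3 min at 37 °C with compound or 0.25% DMSO. Inducers were ADP 6 µM, adrenalin 2 µM, arachidonic acid 100 µM, or collagen. Turbidimetric aggregometry read-out; IC50 given as mean ± SE.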
`COc1ccc(/C=C/c2cc(O)cc(O[C@@H]3O[C@H](CO)[C@@H](O)[C@H](O)[C@H]3O)c2)cc1` displayed an IC50 of 300 µg/mL (≈ 742 µM).
`COc1ccc(/C=C\c2cc(O)cc(O)c2)cc1` came in with an IC50 of 101 µg/mL (≈ 415 µM).
Same read-out and setting: the figure for `COc1ccc(/C=C/c2cc(O[C@@H]3O[C@H](CO)[C@@H](O)[C@H](O)[C@H]3O)cc(O[C@@H]3O[C@H](CO)[C@@H](O)[C@H](O)[C@H]3O)c2)cc1` is 300 µg/mL (≈ 530 µM).
Compound `COc1ccc(/C=C/c2cc(OC)c(OC)c(OC)c2)c(O[C@@H]2O[C@H](CO)[C@@H](O)[C@H](O)[C@H]2O)c1` returned an IC50 of 300 µg/mL (≈ 627 µM).
Take `COc1ccc(/C=C\c2cc(O[C@@H]3O[C@H](CO)[C@@H](O)[C@H](O)[C@H]3O)cc(O[C@@H]3O[C@H](CO)[C@@H](O)[C@H](O)[C@H]3O)c2)cc1`: the IC50 amounted to 300 µg/mL (≈ 530 µM).
Turning to `COc1ccc(/C=C\c2cc(O)cc(O[C@@H]3O[C@H](CO)[C@@H](O)[C@H](O)[C@H]3O)c2)cc1`, the IC50 came out at 198 µg/mL (≈ 490 µM).
As for `COc1ccc(/C=C/c2cc(OC)c(OC)c(OC)c2)c(O)c1`, the IC50 was found to be 300 µg/mL (≈ 948 µM).
As to `COc1ccc(/C=C\c2cc(OC)c(OC)c(OC)c2)cc1O` [COMBRETASTATIN A4], the IC50 is 75.2 µg/mL (≈ 238 µM).
Same read-out and setting: the figure for `COc1ccc(/C=C\c2cc(OC)c(OC)c(OC)c2)c(O)c1O` [COMBRETASTATIN A-1] is 60.6 µg/mL (≈ 182 µM); for `OC[C@H]1O[C@@H](Oc2cc(O)cc(/C=C/c3ccc(O)cc3)c2)[C@H](O)[C@@H](O)[C@@H]1O` [PICEID] it is 84.9 µg/mL (≈ 217 µM).
`COc1ccc(/C=C/c2cc(O)cc(O)c2)cc1` [RESVERATROL 4'-METHYL ETHER]: the IC50 was 119 µg/mL (≈ 492 µM).
Take `OC[C@H]1O[C@@H](Oc2cc(O)cc(/C=C\c3ccc(O)cc3)c2)[C@H](O)[C@@H](O)[C@@H]1O` [Z-PICEID]: the IC50 is 120 µg/mL (≈ 308 µM).

A further experiment concerns Platelet. Description: Inhibition of collagen-induced platelet aggregation in human platelet-rich plasma. It is filed as functional, cell-free. The procedure, abridged:
as §1
`COc1ccc(/C=C\c2cc(O)cc(O)c2)cc1` returned an IC50 of 33.9 µg.

The test system of another experiment is Platelet. Description: Inhibition of arachidonic acid-induced platelet aggregation in human platelet-rich plasma. The experiment is classed as functional, cell-free. The method in brief:
as §1
As for `OC[C@H]1O[C@@H](Oc2cc(O)cc(/C=C/c3ccc(O)cc3)c2)[C@H](O)[C@@H](O)[C@@H]1O` [PICEID], the IC50 was 57.2 µg/mL (≈ 147 µM).
